The source made the active and inactive calls.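 How the source made its calls, unless noted: active means viability loss from added drug above about 55%, and viability with drug at most 40%, in both replicates (limit read from the data, passing the limit was not always enough); inconclusive means both conditions met in only one replicate; inactive means neither replicate meets both conditions.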

Assay [1] is described as follows: SK-BR-3 cell growth inhibitors, pilot screen, 24 h, human (AID 572;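 active means viability at or below 10% of carrier control in both of two separate runs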;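 further: compound exposure lasted between 18 and 24 h rather than exactly 24 h; 100% = carrier-treated control wells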). As to conditions: SK-BR-3 viability, CellTiter-Glo luminescence, at 10 µM, stronger effect = lower value.
A short description of assay [2]: HUVEC growth inhibition – cell-based, human, primary screen (AID 575;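 active means viability at or below 30% in both replicate assays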;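 further: 100% = median of untreated cell wells with 0.1% DMSO on each plate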). The settings on record: HUVEC proliferation, CellTiter-Glo luminescence, 72 h; at 10 µM; stronger effect = lower value. A digest of the protocol: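 Test system: primary human umbilical vein endothelial cells. Quantity: 1250 cells/well. Compound: single 10 µM dose, 0.1% DMSO, from 5x medium stock. Timing: 72 h treatment at 37 °C. Detection: ATP-based CellTiter-Glo luminescent read. Benchmarks: vehicle and MePR control wells. Format: 384-well plates coated with collagen.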

The nature of assay [3]: growth inhibitors of H69AR lung tumor, primary screen, human, duplicate replicates (AID 580;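 active means viability at or under a set limit in both replicates, limit being median viability minus 3 SD, cut at about 48% in these data, passing the limit was not always enough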;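 further: 100% = mean luminescence of untreated wells and 0% = no signal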). The settings on record: H69AR lung tumor cells viability, ATP luminescence, 72 h; at 10 µM; stronger effect = lower value.
The nature of assay [4]: reversal of MRP1-mediated doxorubicin resistance, pilot screen, H69AR cells, doxorubicin co-treatment (AID 601). As to conditions: CellTiter-Glo, 72 h, at 10 µM; for differential viability (reversal): stronger effect = higher value.
Assay [5] can be described thus: 384-well plate pilot, post-Golgi transport modulator project, inhibition of yeast transport mutant growth (AID 636; in the data active means inhibition above about 31%). As to conditions: absorbance 615 nm, about 18 h, stronger effect = higher value.
Assay [6] can be described thus: growth suppression of yeast trafficking mutant, preliminary HTS, modulators of trafficking downstream of Golgi apparatus project, 1536-format plate, OD 615 nm (AID 637; in the data active means inhibition above about 30%). As to conditions: yeast transport mutant growth, absorbance 615 nm, 18 h; stronger effect = higher value.
Setting [7] is: H69AR cells + 2 uM doxorubicin, measured here: viability with 2 uM doxorubicin, stronger effect = lower value.
The mark [8] stands for this setting: H69AR cells, compound alone cytotoxicity.

Take `CC(CCc1ccccc1)NC(=O)C1CCN(S(=O)(=O)c2cnc[nH]2)CC1` (stereo not drawn): the viability in assay [1] was 110% (inactive); in assay [2], 96.4% (inactive); in assay [3] it was 91.3% (inactive); in assay [4] (setting [7]), 81.1%; in assay [4] (setting [8]) it was 91.3%. Also, the differential viability (reversal) in assay [4] (H69AR cells + 2 uM doxorubicin) is 10.2% (inactive). The figures for the inhibition in assay [5] and in assay [6] were -9.73% (inactive) and -3.45% (inactive), respectively.

Take `O=C(O)c1ccc(COc2c(F)c(F)c(F)c(F)c2F)o1`: the viability in assay [1] is 78% (inactive); in assay [2] it was 106% (inactive); in assay [3] it was 92.9% (inactive); in assay [4] (setting [7]), 101%; in assay [4] (setting [8]), 92.9%. Besides, in assay [4] (H69AR cells + 2 uM doxorubicin), the differential viability (reversal) was -8.1% (inactive). In addition, the values for the inhibition in assay [5] and in assay [6] were 0.14% (inactive) and 19.4% (inactive), respectively.

Consider `Cc1ccc2c(c1)NC(=O)C(CC(=O)NCCCN1CCN(c3cc(Cl)ccc3C)CC1)O2` (stereo not drawn), for which the viability in assay [1] was 75.5% (inactive); in assay [2], 1.67% (active); in assay [3], 22.9% (active); in assay [4] (setting [7]), 40.7%; in assay [4] (setting [8]), 22.9%. Besides, the differential viability (reversal) in assay [4] (H69AR cells + 2 uM doxorubicin) was -17.8% (inactive). In addition, the inhibition is 3.07% (inactive) in assay [5] and 0.98% (inactive) in assay [6].

`COc1cc(C(=O)N(C)c2nnc(-c3cccnc3)s2)cc(OC)c1OC`: the viability in assay [1] is 123% (inactive); in assay [2], 89.6% (inactive); in assay [3], 82.7% (inactive); in assay [4] (setting [7]), 91.6%; in assay [4] (setting [8]), 82.7%. In addition, the differential viability (reversal) in assay [4] (H69AR cells + 2 uM doxorubicin) is -8.95% (inactive). For the same compound, the results for the inhibition in assay [5] and in assay [6] were -2.05% (inactive) and 17.4% (inactive), respectively.

In the case of `CC(C)OC(=O)C1C2C=CC3(CN(Cc4cccs4)C(=O)C13)O2` (stereo not drawn), the viability in assay [1] is 89% (inactive); in assay [2] it was 96.7% (inactive); in assay [3], 90.1% (inactive); in assay [4] (setting [7]), 93.8%; in assay [4] (setting [8]) it was 90.1%. Besides, the differential viability (reversal) in assay [4] (H69AR cells + 2 uM doxorubicin) is -3.73% (inactive). Also, the inhibition in assay [5] was -6.44% (inactive); in assay [6] it was 2.42% (inactive).

With `N#CC1=C(N)N2C(=C(C#N)C13CCCCC3)SC1CCCCC12O` (stereo not drawn), the viability in assay [1] is 72% (inactive); in assay [2], 88.2% (inactive); in assay [3], 76.1% (inactive); in assay [4] (setting [7]) it was 69.4%; in assay [4] (setting [8]), 76.1%. In assay [4] (H69AR cells + 2 uM doxorubicin), the differential viability (reversal) is 6.71% (inactive). The inhibition in assay [5] was -3.01% (inactive); in assay [6], 8.91% (inactive).

For `CCCC1(C(=O)OC)NC(c2cc(OC)c(OC)c(OC)c2)C2C(=O)N(CC)C(=O)C21` (stereo not drawn), the viability is 67% (inactive) in assay [1]; 98.3% (inactive) in assay [2]; 88.9% (inactive) in assay [3]; 90.4% in assay [4] (setting [7]); 88.9% in assay [4] (setting [8]). The differential viability (reversal) in assay [4] (H69AR cells + 2 uM doxorubicin) is -1.5% (inactive). In addition, the results for the inhibition in assay [5] and in assay [6] were -4.93% (inactive) and 21.4% (inactive), respectively.

For `N#Cc1c(N2CCOCC2)nc(N2CCCCC2)c2c1CCN(C1CCCCC1)C2`, the viability is 92% (inactive) in assay [1]; 101% (inactive) in assay [2]; 89.2% (inactive) in assay [3]; 71.6% in assay [4] (setting [7]); 89.2% in assay [4] (setting [8]). Moreover, the differential viability (reversal) in assay [4] (H69AR cells + 2 uM doxorubicin) was 17.5% (inactive). For the same compound, the inhibition is -1.22% (inactive) in assay [5] and -1.82% (inactive) in assay [6].

`c1ccc2oc(SCc3cn4ccccc4n3)nc2c1`: the viability is 91% (inactive) in assay [1]; 93.3% (inactive) in assay [2]; 95% (inactive) in assay [3]; 85.6% in assay [4] (setting [7]); 95% in assay [4] (setting [8]). Besides, in assay [4] (H69AR cells + 2 uM doxorubicin), the differential viability (reversal) was 9.37% (inactive). Also, the figures for the inhibition in assay [5] and in assay [6] were -1.43% (inactive) and -1.48% (inactive), respectively.

With `CCOC(=O)C1CCCN(CC(=O)NC2CC2)C1` (stereo not drawn), the viability was 112% (inactive) in assay [1]; 96.6% (inactive) in assay [2]; 88.2% (inactive) in assay [3]; 89.7% in assay [4] (setting [7]); 88.2% in assay [4] (setting [8]). Besides, the differential viability (reversal) in assay [4] (H69AR cells + 2 uM doxorubicin) is -1.56% (inactive). The results for the inhibition in assay [5] and in assay [6] were -7.16% (inactive) and -2.91% (inactive), respectively.

Regarding `C[C@]12CC[C@@H]3c4ccc(O)cc4C(=O)C[C@H]3[C@@H]1CC[C@@H]2O`, the viability in assay [1] is 103% (inactive); in assay [2], 89.2% (inactive); in assay [3], 80.6% (inactive); in assay [4] (setting [7]) it was 78.2%; in assay [4] (setting [8]) it was 80.6%. Further, in assay [4] (H69AR cells + 2 uM doxorubicin), the differential viability (reversal) was 2.45% (inactive). For the same compound, the inhibition in assay [5] is -0.39% (inactive); in assay [6] it was 2.67% (inactive).

(Values after PubChem BioAssay.)
